# Assay outcomes (PubChem BioAssay)
# The full list was thinned out, with hits kept by preference.
# IDH1 R132H inh: IDH1 R132H (human) inhibition; O75874; IDH1 R132H reductase, diaphorase/resazurin fluorescence, 60 min; inhibition, % at 10 µM; hit rate 0.18% among 70,000; AID 624101; in the data active = inhibition above about 34%; inconclusive = no clear call, values can overlap the other calls; inactive = below about 11%;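 also: 0% = DMSO and 100% = no enzyme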
# KDM4C inh: blocks human GASC-1 (KDM4C) demethylase activity | Q9H3R0 | GST-KDM4C 2-372, H3K9me3 peptide, LANCE TR-FRET | inhibition, % at 12.5 µM | hit rate 0.15% among 96,000 | AID 720574;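 active = mean replicate inhibition above about 25%, with at least 55% of replicates also reaching it, limit read from the data, passing the limit was not always enough; inconclusive = only one of those two conditions met; inactive = neither condition met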
# Target sequence (Q9H3R0 2-372 limits assumed): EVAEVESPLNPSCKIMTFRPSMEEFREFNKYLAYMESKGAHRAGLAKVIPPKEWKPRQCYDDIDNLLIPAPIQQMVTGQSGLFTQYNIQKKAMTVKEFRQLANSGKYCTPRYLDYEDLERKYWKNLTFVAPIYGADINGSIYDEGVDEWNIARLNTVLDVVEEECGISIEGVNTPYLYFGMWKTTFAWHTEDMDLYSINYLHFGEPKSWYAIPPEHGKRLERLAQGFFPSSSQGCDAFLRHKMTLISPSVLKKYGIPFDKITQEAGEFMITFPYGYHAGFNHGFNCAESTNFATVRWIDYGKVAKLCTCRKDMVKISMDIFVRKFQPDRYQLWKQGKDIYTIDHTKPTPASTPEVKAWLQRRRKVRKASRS
#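 System: N-terminal GST-fused human GASC-1 (KDM4C) fragment, residues 2-372; amount: enzyme final amount 10 nM; incubation: reaction 30 min RT, detection step 1 h RT; medium: HEPES buffer, pH 7.5, plus ascorbate; technique: LANCE TR-FRET, Eu antibody, ULight-streptavidin, EDTA, ex 340 nm, em 618/671 nm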
# T cruzi growth-1: T. cruzi proliferation inhibition; T. cruzi beta-gal in NIH3T3, GalScreen luminescence, 90 h; inhibition, % at 8.34 µM; hit rate 5.9% among 77,000; AID 624255;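 active = mean inhibition above about 93%, with at least 55% of replicates each passing it, limit read from the data, passing the limit was not always enough; inconclusive = only one of those two conditions holds; inactive = neither condition holds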
# T cruzi growth-2: blocks T. cruzi growth in NIH3T3 host cells; shares compounds with T cruzi growth-1; T. cruzi beta-gal in NIH3T3, GalScreen luminescence, 90 h; inhibition, % at 8.35 µM; hit rate 72% among 5,600; AID 651739;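 active = mean replicate inhibition above about 95% and at least 55% of replicates individually reaching it, limit read from the data; inconclusive = only one of the two criteria is met; inactive = neither criterion is met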
# T cruzi growth-3: inhibitors of T. cruzi proliferation. shares compounds with T cruzi growth-1. T. cruzi beta-gal in NIH3T3, GalScreen luminescence, 90 h. inhibition, % at 2.09 µM. hit rate 21% among 5,600. AID 651740;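 active = mean inhibition above about 95%, with at least 55% of replicates also reaching it, limit read from the data; inconclusive = meets just one of the two conditions; inactive = meets neither condition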;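 also: plate controls were neutral control median for no effect and positive control median for full effect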
# NIH3T3 tox: kills mouse NIH/3T3 fibroblasts | hit rate 14% among 5,600 | NIH/3T3 viability, CellTiter-Glo ATP luminescence, 90 h | cytotoxicity (signal decrease), % at 8.35 µM | AID 651742 | shares compounds with T cruzi growth-1;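 active = mean signal decrease across replicates above about 35% based on untreated-well scatter, with enough replicates individually passing, limit read from the data; inconclusive = no rule stated though some were filed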;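 also: 0% = median of neutral control wells and 100% = median of positive control wells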
# 3T3 cytotox 2: cytotoxicity in mouse NIH/3T3 fibroblasts; shares compounds with T cruzi growth-1; NIH/3T3 viability, CellTiter-Glo ATP luminescence, 90 h; inhibition, % at 24.9 µM; hit rate 56% among 5,600; AID 651744;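 active = mean loss of cell viability signal at or above a set limit, and enough replicates individually reaching it; inconclusive = meets only the mean limit or only the replicate share; inactive = meets neither condition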;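 also: 0% = median of neutral control wells and 100% = median of positive control wells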
# * hit, by the source's call; ? = inconclusive; · = not tested or not shown.
SMILES,IDH1 R132H inh,KDM4C inh,T cruzi growth-1,T cruzi growth-2,T cruzi growth-3,NIH3T3 tox,3T3 cytotox 2
C[C@@H]1CCCCO[C@@H](CN(C)C(=O)C2CCCCC2)[C@@H](C)CN([C@@H](C)CO)C(=O)c2cc(NC(=O)Nc3ccc(C(F)(F)F)cc3)ccc2O1,·,0,120*,96*,117*,38*,64*
COc1cc(NC(=O)C(C)Oc2ccc(Cl)cc2Cl)ccc1NC(=O)c1ccco1 (configuration not stated),1,·,·,·,·,·,·
CN(C)C(=O)c1cccc(-c2ccc([C@@H]3[C@@H](CO)N4CCCCN(C(=O)C5CCC5)C[C@H]34)cc2)c1,·,2,84,·,·,·,·
COCC(=O)N1CCCCN2[C@@H](CO)[C@H](c3ccc(-c4ccc(OC)cc4)cc3)[C@@H]2C1,·,0,104*,72,52,18,19
CCc1ccc(O)c(NC(=S)NC(=O)COc2ccc(C)cc2C)c1,0,·,·,·,·,·,·
CC1=CC(=O)CC2C1(C)CCC(C)C2(C)CC/C(C)=C\C(=O)O (configuration not stated),4,·,·,·,·,·,·
CC(C)CC#Cc1ccc2c(c1)O[C@H](CN(C)C(=O)c1cccc(F)c1)[C@H](C)CN([C@@H](C)CO)S2(=O)=O,0,0,120*,104*,106*,24,104*
CN1CCN(c2ccc(CNS(=O)(=O)c3cccc4nonc34)cc2)CC1,0,·,·,·,·,·,·
O=C(Nc1ccccc1[N+](=O)[O-])c1cc(S(=O)(=O)Nc2ccccc2)ccc1Cl,0,·,·,·,·,·,·
CN1C(=O)c2cc(NC(=O)c3cnccn3)ccc2OC[C@H]2O[C@@H](CC(=O)N[C@H]3CCN(Cc4ccccc4)C3)CC[C@H]21,·,4,114*,104*,103*,-9,-10
C[C@@H]1CCCCO[C@@H](CN(C)S(=O)(=O)c2cccs2)[C@H](C)CN([C@@H](C)CO)C(=O)c2cc(NC(=O)Nc3ccc(F)cc3)ccc2O1,-1,-1,65,·,·,·,·
COC(=O)CNC(=O)c1cn(-c2ccccc2)nc1-c1cc2ccccc2oc1=O,0,·,·,·,·,·,·
C[C@H](CO)N1C[C@H](C)[C@@H](CN(C)C(=O)Nc2ccccc2)OCCCC[C@H](C)Oc2ccc(NS(=O)(=O)c3ccccc3)cc2C1=O,·,8,·,·,·,·,·
CNC(=S)NCc1sc2ccccc2c1C,0,·,·,·,·,·,·
C[C@@H]1CCCCO[C@@H](CN(C)Cc2ccc(Cl)c(Cl)c2)[C@@H](C)CN([C@H](C)CO)C(=O)c2cc(NC(=O)CCC(F)(F)F)ccc2O1,·,·,?,108*,82,-5,-18
COc1ccc(NC(=O)Nc2ccc3c(c2)C(=O)N([C@H](C)CO)C[C@H](C)[C@@H](CN(C)S(=O)(=O)c2ccc(F)cc2)OCCCC[C@H](C)O3)cc1,1,17,113*,110*,39,15,2
CC(C)CC#Cc1ccc2c(c1)O[C@@H](CN(C)Cc1ccccn1)[C@@H](C)CN([C@H](C)CO)S2(=O)=O,-2,11,109*,106*,52,-7,104*
CC(C)NC(=O)N1CCCCN2[C@H](C1)[C@@H](c1ccc(C#Cc3ccccc3)cc1)[C@@H]2CO,·,-1,76,·,·,·,·
CCC(=O)N1CCCCN2[C@H](C1)[C@H](c1ccc(-c3cccc(C(=O)N(C)C)c3)cc1)[C@@H]2CO,·,3,81,·,·,·,·
O=C(CN1C(=O)c2ccccc2S1(=O)=O)Nc1ccc(Cl)c(Cl)c1,-1,·,·,·,·,·,·
Cc1ccccc1-c1ccc([C@H]2[C@H](CO)N3CCCCN(C(=O)c4cccnc4)C[C@@H]23)cc1,·,-2,93,·,·,·,·
CC1(C)CC[C@]2(C(=O)O)CC[C@]3(C)C(=CCC4[C@@]5(C)CC[C@H](O[C@@H]6O[C@H](C(=O)O)[C@@H](O[C@@H]7OC[C@@H](O)[C@H](O)[C@H]7O)[C@H](O)[C@H]6O)C(C)(C)C5CC[C@]43C)C2C1 (some centres not stated),0,·,·,·,·,·,·
C[C@@H]1CCCCO[C@@H](CN(C)Cc2ccc(Cl)c(Cl)c2)[C@@H](C)CN([C@H](C)CO)C(=O)c2cc(NC(=O)Nc3ccc4c(c3)OCO4)ccc2O1,0,-4,104*,104*,69,8,-8
C[C@H](CO)N1C[C@H](C)[C@@H](CN(C)Cc2ccccc2)Oc2cc(Br)ccc2S1(=O)=O,0,3,104,·,·,·,·
CCn1c(SCC(=O)Nc2c(C)cc(C)cc2C)nnc1-c1ccc(Br)cc1,0,·,·,·,·,·,·
SMILES,IDH1 R132H inh,KDM4C inh,T cruzi growth-1,T cruzi growth-2,T cruzi growth-3,NIH3T3 tox,3T3 cytotox 2
COc1ccc(C(=O)CSc2nc3sc(C)c(C)c3c(=O)[nH]2)cc1C,0,·,·,·,·,·,·
C[C@@H]1CN([C@H](C)CO)C(=O)c2cc(/C=C/c3ccccc3)cnc2O[C@H]1CN(C)S(=O)(=O)c1ccc(F)cc1,·,1,18,·,·,·,·
COc1ccc(NC(=O)Nc2ccc3c(c2)C(=O)N([C@@H](C)CO)C[C@H](C)[C@H](CN(C)Cc2ccc(C(F)(F)F)cc2)OCCCC[C@@H](C)O3)cc1,0,3,96*,105*,102*,16,6
COc1ccccc1S(=O)(=O)N1CC[C@H]2[C@H](CO)Nc3ccc(-c4ccccc4F)cc3[C@H]21,·,0,88,·,·,·,·
CS(=O)(=O)Nc1ccc2c(c1)[C@H]1C[C@H](CC(=O)NCc3ccncc3)O[C@@H](CO)[C@H]1O2,0,-1,102*,1,12,1,4
CCCNC(=O)[C@@H]1[C@@H](CO)[C@@H]2Cn3c(ccc(C4=CCCC4)c3=O)[C@H]1N2C(C)=O,·,2,106*,108*,16,3,-6
COc1ccc(CCC(=O)c2ccc(OC)cc2O)cc1,0,·,·,·,·,·,·
COc1ccc(S(=O)(=O)N(C)C[C@H]2Oc3cc(-c4ccccc4OC)ccc3S(=O)(=O)N([C@H](C)CO)C[C@@H]2C)cc1,·,-2,123*,100*,46,47*,57*
O=C(O)CCc1ccc(-c2ccc(F)cc2)n1-c1ccc(C(=O)O)cc1,1,·,·,·,·,·,·
Cc1ccccc1OCC(=O)Nc1cc(-c2nc3ccccc3s2)ccc1Cl,0,·,·,·,·,·,·
O=C(Nc1ccccc1)N1CCCCN2[C@H](C1)[C@@H](c1ccc(-c3ccccc3)cc1)[C@@H]2CO,·,-1,83,·,·,·,·
C[C@H](CO)N1C[C@H](C)[C@H](CN(C)Cc2ccc3c(c2)OCO3)OCCCC[C@H](C)Oc2ccc(NC(=O)c3ccncc3)cc2C1=O,3,6,62,·,·,·,·
COc1ccc(-c2cc(C)nc(SCC(=O)N3c4ccccc4Sc4ccccc43)n2)cc1,0,·,·,·,·,·,·
CN(CC(=O)Nc1ccc(F)c(Cl)c1)S(=O)(=O)c1ccc(F)cc1,-1,·,·,·,·,·,·
[O-][NH2+]c1ccc(O)c2ncccc12,-3,·,·,·,·,·,·
CCC(=O)N1CCCCN2[C@H](CO)[C@H](c3ccc(C#Cc4ccccc4F)cc3)[C@H]2C1,·,0,78,·,·,·,·
